Laboratory results from PubChem BioAssay AID720702 (The Scripps Research Institute Molecular Screening Center, 2013).
The whole screen tested about 370,000 compounds, of which about 1,200 (0.32%) were called active.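 Rule for the calls: active = inhibition above the mean of all tested compounds plus 3 SD, set per campaign (cut at about 25% in these data); inactive = the rest.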 The list comes from a sample in which actives are over-represented; it also holds similar structures and randomly drawn compounds.

Molecular target: Tyrosyl-DNA phosphodiesterase 2 (Homo sapiens) (UniProt O95551)
Sequence (O95551 whole entry, looked up): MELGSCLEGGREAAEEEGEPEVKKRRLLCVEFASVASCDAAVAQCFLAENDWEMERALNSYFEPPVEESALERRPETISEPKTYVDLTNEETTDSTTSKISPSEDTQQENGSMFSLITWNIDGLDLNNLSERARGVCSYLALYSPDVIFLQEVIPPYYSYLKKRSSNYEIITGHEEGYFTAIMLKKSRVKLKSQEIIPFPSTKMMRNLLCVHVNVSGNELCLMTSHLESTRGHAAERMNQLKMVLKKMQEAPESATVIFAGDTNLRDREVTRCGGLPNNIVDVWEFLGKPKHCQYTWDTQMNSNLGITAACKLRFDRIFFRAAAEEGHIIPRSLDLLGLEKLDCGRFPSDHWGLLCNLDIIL
Assay: blockers of TDP2 phosphodiesterase activity – biochemical, epi absorbance, recombinant enzyme, primary screen (AID 720702);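 note: 0% = DMSO with enzyme and 100% = buffer with substrate but no TDP2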
Settings: recombinant TDP2, T5PNP hydrolysis, p-nitrophenol absorbance 415 nm; at 12.8 µM; stronger effect = higher value
Outline: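 Material: recombinant human TDP2; quantity: TDP2 enzyme at 120 nM final; medium: Tris-HCl pH 7.5 with MgCl2; compound: single concentration, 12.8 µM nominal, with 1% DMSO; incubation: 2 h enzyme incubation at 37 °C; signal: epi absorbance; measure: percent inhibition; benchmarks: high control without enzyme, low control DMSO plus TDP2; repeats: singlicate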

Row | SMILES | inhibition
1 | CCC(C)n1c(O)c(/C=N/Nc2nc3c(c(=O)n(C)c(=O)n3C)n2C)c(=O)[nH]c1=S (stereo not given) | -0.24% (inactive)
2 | N[C@@H](Cc1c[nH]c2ccccc12)c1nnc(SCc2c(F)cccc2Cl)o1 | 5.28% (inactive)
3 | CC(Cc1cccs1)NCc1ccc(Cl)cc1 (stereo not given) | 4.69% (inactive)
4 | Cc1ccccc1CCC[C@@H](CC1CCCCC1)CN(C)C(=O)Oc1ccccc1 | -0.32% (inactive)
5 | O=C1NC(=O)N(Cc2ccco2)C(=O)/C1=C\c1ccc(-c2ccc(F)cc2)o1 | 26.3% (active)
6 | Cn1c(C(=O)N2CCC(C(=O)N3CCC4(CC3)OCCO4)CC2)cc2sccc21 | -4.33% (inactive)
7 | CCOC(=O)c1c(N)n(Cc2ccccc2)c2nc3ccccc3nc12 | 82.6% (active)
8 | CCOC(=O)c1cccc(C2=C(CNC(=O)c3ccncc3)[C@H]3CC[C@@H](C2)N3Cc2ccccc2)c1 | 4.63% (inactive)
9 | COc1cc(Cn2c(N)c(C(=O)NCc3ccco3)c3nc4ccccc4nc32)cc(OC)c1OC | 0.54% (inactive)
10 | CCC(C)NC1(c2ccccc2)CCCCC1 (stereo not given) | 5% (inactive)
